Assays:
[1] = molecular target: Chymotrypsinogen A (Bos taurus) (UniProt P00766); experiment: Percent activity regained after N2H4 treatment for alpha-chymotrypsin (17 nM); format: functional
[2] = molecular target: Chymotrypsinogen A (Bos taurus) (UniProt P00766); experiment: Time for which maximum percent inhibition by the compound was determined against alpha-chymotrypsin (17 nM); format: functional
Outline: (§1)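 Enzyme incubated with excess lactone added from DMSO stock (final 10% DMSO); aliquots over 2 h diluted into substrate: chymotrypsin Suc-AAPF-pNA 315 µM, pH 7.2, 410 nm; t-PA Spectrozyme t-PA 0.2 mM, Tris-imidazole pH 8.4, 405 nm; HNE MeO-Suc-AAPV-pNA 150 µM, pH 7.4, 410 nm; plasmin Ts-GPK-pNA 157.4 µM, pH 7.8, 404 nm; thrombin Ts-GPR-pNA 75 µM, pH 8.0, 408 nm; trypsin Z-VGR-pNA 155 µM, pH 7.2, 404 nm. Activity given relative to a no-lactone control. Some runs used a 10-min substrate-free delay after dilution. ∞ means no recovery over 2 h.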

[3] = molecular target: Chymotrypsinogen A (Bos taurus) (UniProt P00766); experiment: Time for which maximum percent inhibition persists was determined against alpha-chymotrypsin (17 nM); * =no enzyme activity was recovered over 2 h; format: functional; outline: as §1
[4] = molecular target: Chymotrypsinogen A (Bos taurus) (UniProt P00766); experiment: Acylation rate constant against Chymotrypsinogen
Outline: (§2)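 Competitive substrate assay: lactone (DMSO, final 10% v/v) and chromogenic substrate combined in buffer, enzyme added, absorbance followed to steady state. Turnover-corrected semilog plot gives kobs; I0 vs I0/kobs replot (eq 6) with separately determined Km yields Ki and ka. Where no burst was seen, Ki was estimated from Km(app) replots using 15-s initial velocities. Buffers and substrates as in incubation assay.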

[5] = molecular target: Chymotrypsinogen A (Bos taurus) (UniProt P00766); experiment: Substrate binding constant against Chymotrypsinogen; outline: as §2
[6] = molecular target: Chymotrypsinogen A (Bos taurus) (UniProt P00766); experiment: Second order rate constant against Chymotrypsinogen; outline: as §2
[7] = molecular target: T1, Neutrophil elastase (Homo sapiens) (UniProt P08246); experiment: Maximum percent inhibition persists was determined against human neutrophil elastase HNE 66 nM; outline: as §1
T1 sequence (whole entry): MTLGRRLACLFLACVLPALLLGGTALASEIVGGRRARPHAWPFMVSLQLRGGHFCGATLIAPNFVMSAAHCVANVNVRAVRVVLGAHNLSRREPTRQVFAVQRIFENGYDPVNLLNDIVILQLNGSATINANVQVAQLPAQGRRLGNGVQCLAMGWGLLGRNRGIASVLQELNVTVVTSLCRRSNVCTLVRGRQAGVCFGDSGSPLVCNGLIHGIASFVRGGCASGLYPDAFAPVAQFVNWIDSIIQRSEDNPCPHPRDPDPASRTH

[8] = molecular target: T1, Neutrophil elastase (Homo sapiens); experiment: Time for which maximum percent inhibition persists was determined against human neutrophil elastase HNE(66 nM); format: functional; outline: as §1
[9] = molecular target: T1, Neutrophil elastase (Homo sapiens); experiment: Time for which maximum percent inhibition by the compound was determined against human neutrophil elastase HNE(66 nM); format: functional; outline: as §1
[10] = molecular target: Plasminogen (Homo sapiens) (UniProt P00747); experiment: Time to reach maximum percent inhibition by the compound was determined against plasmin(625 nM); format: functional
Sequence of Plasminogen (Homo sapiens) (P00747 97-580 limits assumed): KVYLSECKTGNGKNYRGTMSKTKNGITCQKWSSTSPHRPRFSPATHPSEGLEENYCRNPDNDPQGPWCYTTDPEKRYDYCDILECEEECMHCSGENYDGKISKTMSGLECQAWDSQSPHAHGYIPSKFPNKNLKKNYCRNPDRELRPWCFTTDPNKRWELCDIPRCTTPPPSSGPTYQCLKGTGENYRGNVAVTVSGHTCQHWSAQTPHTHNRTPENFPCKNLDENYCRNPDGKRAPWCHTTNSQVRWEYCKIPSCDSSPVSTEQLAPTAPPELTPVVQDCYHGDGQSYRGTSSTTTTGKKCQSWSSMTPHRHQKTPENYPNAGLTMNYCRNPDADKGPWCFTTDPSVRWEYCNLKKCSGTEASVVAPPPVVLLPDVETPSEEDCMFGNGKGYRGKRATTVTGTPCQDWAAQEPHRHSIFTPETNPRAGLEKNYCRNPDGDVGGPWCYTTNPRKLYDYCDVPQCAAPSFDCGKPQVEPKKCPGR
Sequence of Plasminogen (Homo sapiens) (P00747 581-810 limits assumed): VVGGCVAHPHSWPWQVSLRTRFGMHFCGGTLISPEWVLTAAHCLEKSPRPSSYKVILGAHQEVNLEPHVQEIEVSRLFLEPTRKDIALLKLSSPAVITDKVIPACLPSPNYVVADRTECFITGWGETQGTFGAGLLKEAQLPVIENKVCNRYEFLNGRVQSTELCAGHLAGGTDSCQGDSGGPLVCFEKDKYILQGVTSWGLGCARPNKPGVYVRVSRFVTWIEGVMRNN
Outline: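 Plasmin plus excess lactone (10% final DMSO) was sampled over 2 h into Ts-Gly-Pro-Lys-pNA (157.4 μM) in 0.05 M phosphate, pH 7.8. The slope at 404 nm, relative to an enzyme-only control, gave residual activity. Minutes needed to reach maximal inhibition were reported.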

[11] = molecular target: Plasminogen (Homo sapiens) (UniProt P00747); experiment: Percent activity regained after N2H4 treatment for plasmin(625 nM); format: functional
[12] = molecular target: Plasminogen (Homo sapiens) (UniProt P00747); experiment: Substrate binding constant against plasmin; outline: as §2
[13] = molecular target: Plasminogen (Homo sapiens) (UniProt P00747); experiment: Second order rate constant against plasmin; outline: as §2
[14] = molecular target: Plasminogen (Homo sapiens) (UniProt P00747); experiment: Time for which maximum percent inhibition persists was determined against plasmin(625 nM); * =no enzyme activity was recovered over 2 h; format: functional; outline: as §1
[15] = molecular target: Plasminogen (Homo sapiens) (UniProt P00747); experiment: Maximum percent inhibition by the compound was determined against plasmin(625 nM); outline: as §1
[16] = molecular target: Plasminogen (Homo sapiens) (UniProt P00747); experiment: Acylation rate constant against plasmin; outline: as §2
[17] = molecular target: Tissue-type plasminogen activator (Homo sapiens) (UniProt P00750); experiment: Percent activity regained after N2H4 treatment for Tissue plasminogen activator 19.4 nM); format: functional
Sequence of Tissue-type plasminogen activator (Homo sapiens) (P00750 36-562 limits assumed): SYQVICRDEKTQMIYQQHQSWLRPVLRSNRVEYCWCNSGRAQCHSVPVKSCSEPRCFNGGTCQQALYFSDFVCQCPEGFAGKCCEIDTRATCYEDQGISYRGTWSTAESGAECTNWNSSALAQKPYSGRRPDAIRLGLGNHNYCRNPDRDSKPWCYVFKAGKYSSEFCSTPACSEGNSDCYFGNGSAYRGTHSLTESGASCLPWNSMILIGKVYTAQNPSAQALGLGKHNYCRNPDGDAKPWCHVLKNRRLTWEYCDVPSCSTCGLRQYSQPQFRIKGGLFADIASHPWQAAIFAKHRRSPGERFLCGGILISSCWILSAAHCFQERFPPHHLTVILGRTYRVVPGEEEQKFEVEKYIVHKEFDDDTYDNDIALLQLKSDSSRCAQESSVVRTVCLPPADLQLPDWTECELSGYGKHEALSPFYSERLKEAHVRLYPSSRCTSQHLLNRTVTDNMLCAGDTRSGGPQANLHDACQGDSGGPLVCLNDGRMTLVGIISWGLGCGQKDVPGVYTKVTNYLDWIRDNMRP

[18] = molecular target: Tissue-type plasminogen activator (Homo sapiens) (UniProt P00750); experiment: Maximum percent inhibition by the compound was determined against Tissue plasminogen activator (19.4 nM); outline: as §1
[19] = molecular target: Tissue-type plasminogen activator (Homo sapiens) (UniProt P00750); experiment: Substrate binding constant against Tissue plasminogen activator; outline: as §2
[20] = molecular target: Tissue-type plasminogen activator (Homo sapiens) (UniProt P00750); experiment: Time for which maximum percent inhibition persists was determined against Tissue plasminogen activator (19.4 nM); * =no enzyme activity was recovered over 2 h; format: functional; outline: as §1
[21] = molecular target: Tissue-type plasminogen activator (Homo sapiens) (UniProt P00750); experiment: Time to reach maximum percent inhibition by the compound was determined against Tissue plasminogen activator (19.4 nM); format: functional
Outline: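 Tissue plasminogen activator was exposed to excess lactone (10% final DMSO). Over 2 h, aliquots were diluted into Spectrozyme t-PA (0.2 mM) in Tris-imidazole, I 0.3, pH 8.4. Hydrolysis at 405 nm gave residual activity relative to an enzyme-only control. The time (min) to reach maximal percent inhibition was recorded.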

[22] = molecular target: Prothrombin (Homo sapiens) (UniProt P00734); experiment: Substrate binding constant against thrombin; outline: as §2
[23] = molecular target: Prothrombin (Homo sapiens) (UniProt P00734); experiment: Second order rate constant against thrombin; outline: as §2
[24] = molecular target: Prothrombin (Homo sapiens) (UniProt P00734); experiment: Time to reach maximum percent inhibition by the compound was determined against thrombin (1.93 nM); format: functional
Outline: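 Thrombin was incubated with excess lactone (DMSO, 10% final). Aliquots over 2 h were diluted into Ts-Gly-Pro-Arg-pNA (75 μM) in 0.05 M phosphate, 0.01 M EDTA, 10 g/L PEG 8000, 10 mg/L aprotinin, pH 8.0, and read at 408 nm against a no-lactone control. Time to maximal inhibition was recorded.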

[25] = molecular target: T2, Serine protease 1 (Bos taurus) (UniProt P00760); experiment: Time to reach maximum percent inhibition by the compound was determined against trypsin (14.6 nM); format: functional
T2 sequence (whole entry): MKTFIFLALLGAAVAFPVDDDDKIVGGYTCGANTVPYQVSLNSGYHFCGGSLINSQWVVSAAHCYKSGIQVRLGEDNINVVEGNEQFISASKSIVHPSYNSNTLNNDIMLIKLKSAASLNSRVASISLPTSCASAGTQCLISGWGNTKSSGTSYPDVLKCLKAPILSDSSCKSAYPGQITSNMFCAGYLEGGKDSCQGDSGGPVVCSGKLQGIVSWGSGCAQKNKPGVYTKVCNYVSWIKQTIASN
Outline: (§3)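 Trypsin was incubated with excess lactone added from DMSO stock (10% final DMSO). Aliquots taken over 2 h were diluted into Z-Val-Gly-Arg-pNA (155 μM) in 0.2 M phosphate, pH 7.2, and read at 404 nm. Activity came from the absorbance slope versus a no-lactone control. Reported are minutes to maximal inhibition and minutes it persisted; ∞ means no recovery within 2 h.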

[26] = molecular target: T2, Serine protease 1 (Bos taurus); experiment: Time for which maximum percent inhibition persists was determined against trypsin (14.6 nM); format: functional; outline: as §3
[27] = molecular target: Prothrombin (Homo sapiens) (UniProt P00734); experiment: Maximum percent inhibition by the compound was determined against thrombin (1.93 nM); outline: as §1
[28] = molecular target: Prothrombin (Homo sapiens) (UniProt P00734); experiment: Acylation rate constant against thrombin; outline: as §2
[29] = molecular target: Prothrombin (Homo sapiens) (UniProt P00734); experiment: Percent activity regained after N2H4 treatment for thrombin (1.93 nM); format: functional
[30] = molecular target: T2, Serine protease 1 (Bos taurus); experiment: Maximum percent inhibition by the compound was determined against trypsin (14.6 nM); outline: as §1
[31] = Ratio of initial inhibitor concentration to initial Chymotrypsinogen concentration
Outline: (§4)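 Ratio I0/E0 of lactone to enzyme in the 2-h incubation assay; lactone added from DMSO stock to buffered enzyme (final 10% DMSO).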

[32] = Ratio of initial inhibitor concentration to initial HNE concentration; outline: as §4
[33] = Ratio of initial inhibitor concentration to initial Plasmin concentration; outline: as §4
[34] = Ratio of initial inhibitor concentration to initial t-PA concentration; outline: as §4
[35] = Ratio of initial inhibitor concentration to initial thrombin concentration; outline: as §4
[36] = Ratio of initial inhibitor concentration to initial trypsin concentration; outline: as §4
[37] = Ratio of initial inhibitor concentration to initial urokinase concentration; outline: as §4
[38] = molecular target: Chymotrypsinogen A (Bos taurus) (UniProt P00766); experiment: Maximum percent inhibition persists was determined against Chymotrypsinogen (17 nM); outline: as §1
[39] = molecular target: T3, Urokinase-type plasminogen activator (Homo sapiens, UniProt P00749); experiment: Percent activity regained after N2H4 treatment for Urokinase-type plasminogen activator (300 nM); format: functional
[40] = molecular target: Prothrombin (Homo sapiens) (UniProt P00734); experiment: Time for which maximum percent inhibition persists was determined against thrombin (1.93 nM); * =no enzyme activity was recovered over 2 h; format: functional; outline: as §1
[41] = molecular target: T3, Urokinase-type plasminogen activator
[42] = molecular target: T3, Urokinase-type plasminogen activator; remark: listed apart in the source
[43] = molecular target: T3, Urokinase-type plasminogen activator; experiment: Acylation rate constant against urokinase

SMILES: N=C(N)Nc1ccc(C2CC/C(=C\I)OC2=O)cc1 (stereo not drawn)
- Activity [1]: 32%
- TIME [2]: 0.25 h
- TIME [3]: No enzyme activity
- Ka [4]: 7.22 min⁻¹
- Ks [5]: 2.4 µM
- Rate [6]: 3 ka/Ks
- inhibition [7]: 38%
- TIME [8]: 1.5 h
- TIME [9]: 0.5 h
- TIME [10]: 0 h
- Activity [11]: 14%
- Ks [12]: 0.03 µM
- Rate [13]: 453 ka/Ks
- TIME [14]: No enzyme activity
- inhibition [15]: 95%
- Ka [16]: 13.6 min⁻¹
- Activity [17]: 0%
- inhibition [18]: 48%
- Ks [19]: 0.67 µM
- TIME [20]: No enzyme activity
- TIME [21]: 0.25 h
- Ks [22]: 0.93 µM
- Rate [23]: 14 ka/Ks
- TIME [24]: 0 h
- TIME [25]: 0 h
- TIME [26]: 0 h
- inhibition [27]: 93%
- Ka [28]: 12.9 min⁻¹
- Activity [29]: 85%
- inhibition [30]: 80%
- Ratio [31]: 118 Io/Eo
- Ratio [32]: 36 Io/Eo
- Ratio [33]: 16 Io/Eo
- Ratio [34]: 100 Io/Eo
- Ratio [35]: 518 Io/Eo
- Ratio [36]: 86 Io/Eo
- Ratio [37]: 50 Io/Eo
- inhibition [38]: 78%
- Activity [39]: 0%
- TIME [40]: No enzyme activity
- Ks [41]: 0.16 µM
- Rate [42]: 117 ka/Ks
- Ka [43]: 18.6 min⁻¹
